Results as given in ChEMBL document CHEMBL1955828, “Anti-mycobacterial activities of some cationic and anionic calix[4]arene derivatives” (Bioorg Med Chem, 2012).
≈ marks a conversion by molar mass, not a printed value.

Columns and labels:
[1] = test system: Mycobacterium tuberculosis; assay: Antimycobacterial activity against isoniazid-resistant Mycobacterium tuberculosis MYC5165 after 6 days by MTT assay; type: functional, organism-based; settings: MYC5165, 144 h
Method in brief: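 Twofold serial compound dilutions in Middlebrook 7H9 broth were inoculated with bacterial suspension in 7H9 (H37Rv, or INH-resistant MYC5165) and incubated 6 days. MTT (1 mg/mL) was then added, followed by 1 more day of incubation, solubilisation buffer, and OD read at 570 nm. MIC was the lowest concentration inhibiting growth relative to untreated bacilli, and IC50 was also determined.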

[2] = test system: Mycobacterium tuberculosis; assay: Ratio of MIC for isoniazid to compound MIC isoniazid-resistant Mycobacterium tuberculosis MYC5165 after 6 days by MTT assay; type: functional
[3] = Selectivity ratio of CC50 for human MRC5 cells to MIC for isoniazid-resistant Mycobacterium tuberculosis MYC5165; type: functional

SMILES | IC50 [1] | MIC [1] | Ratio [2] | Ratio [3]
NCCc1cc2c(O)c(c1)Cc1cc(CCN)cc(c1O)Cc1cc(CCN)cc(c1O)Cc1cc(CCN)cc(c1O)C2 | 0.7 µM | 3.2 µM (≈ 1.91 µg/mL) |  | 
Cc1ccc(-c2ccc(COc3c4cc(CCN)cc3Cc3cc(CCN)cc(c3O)Cc3cc(CCN)cc(c3OCc3ccc(-c5ccc(C)cn5)nc3)Cc3cc(CCN)cc(c3O)C4)cn2)nc1 | 0.5 µM | 1.6 µM (≈ 1.54 µg/mL) |  | 
Cc1ccc(-c2ccc(COc3c4cc(CCNC(=N)N)cc3Cc3cc(CCNC(=N)N)cc(c3O)Cc3cc(CCNC(=N)N)cc(c3OCc3ccc(-c5ccc(C)cn5)nc3)Cc3cc(CCNC(=N)N)cc(c3O)C4)cn2)nc1.O=C(O)C(F)(F)F | 0.1 µM | 0.4 µM | 15 | 85
Cc1csc(-c2nc(COc3c4cc(CCNC(=N)N)cc3Cc3cc(CCNC(=N)N)cc(c3O)Cc3cc(CCNC(=N)N)cc(c3OCc3csc(-c5nc(C)cs5)n3)Cc3cc(CCNC(=N)N)cc(c3O)C4)cs2)n1.O=C(O)C(F)(F)F | < 0.1 µM | 0.1 µM | 125 | 6
N=C(N)NCCc1cc2c(O)c(c1)Cc1cc(CCNC(=N)N)cc(c1O)Cc1cc(CCNC(=N)N)cc(c1O)Cc1cc(CCNC(=N)N)cc(c1O)C2.O=C(O)C(F)(F)F | 0.1 µM | 0.8 µM | 15 | 256
O=C(O)c1cn(C2CC2)c2cc(N3CCNCC3)c(F)cc2c1=O [CIPROFLOXACIN] |  | 2.5 µM (≈ 0.828 µg/mL) |  | 
NNC(=O)c1ccncc1 [ISONIAZID] |  | 12.5 µM (≈ 1.71 µg/mL) |  | 
